Reference: ChEMBL document CHEMBL4513216, “Probing the Open Global Health Chemical Diversity Library for Multistage-Active Starting Points for Next-Generation Antimalarials” (ACS Infect Dis, 2020)

Assay: Toxicity liver stage against HepG2, at 10uM
Type: cell-based
Parameters: test concentration 10 uM, cell line HepG2-A16-CD81EGFP
Conditions: human, HepG2-A16-CD81EGFP cells; read-out: INHIBITION
Procedure, shortened: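 Uninfected HepG2-A16-CD81EGFP cells, 3 × 10^3 per well, 1536-well, plated on prespotted compound at 10 μM final, parasite-free screening media added to match infected plates; puromycin 10 μM positive, DMSO 0.5% negative; run in parallel with 48 h PbLuc assay at 37 °C, 5% CO2; viability by CellTiter-Glo luminescence, normalized to controls.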

| Compound | cytotoxicity at 10 µM [%] |
| --- | --- |
| CCn1ccnc1CN1CCCC(CO)(Cc2cccc(OC)c2)C1 (stereo unspecified) | 3.25 |
| O=c1[nH]cnc2[nH]c(N3CCCCC3)nc12 | 3.03 |
| F[C@@H]1CN(Cc2ccccc2)C[C@@H]1OCc1nc2cnccc2[nH]1 | -0.966 |
| c1ccc(O[C@H]2COCCN(Cc3cccc4c3OCO4)C2)cc1 | 3.53 |
| Cc1n[nH]c2c1C(c1ccc(F)cc1)SCC(=O)N2 (stereo unspecified) | 2.06 |
| CN1CC[C@H](N(Cc2ccccc2)CC2CC2)C[C@H](O)C1 | -1.47 |
| Cc1ccc(C(=O)N2CC(=O)N(Cc3cccs3)CC(O)C2)cc1 (stereo unspecified) | -5.46 |
| O=C(Cn1ccc2ccccc21)NC[C@@H]1CCCN2CCCC[C@H]12 | -4.16 |
| COCC(=O)N1CCC(c2ccc(OC)cc2)C1 (stereo unspecified) | 1.81 |
| Cc1nc(OCC(=O)N2CCCC2)cc(-n2cccn2)n1 | 3.99 |
| Cn1cc(CN2CCc3c(c(COCC#N)nn3C)C2)cn1 | -2.45 |
| CN(C)Cc1nn(C)c2c1CN(C(=O)c1cccc(C#N)c1)C2 | 7.38 |
| O=C(c1ccnnc1)N1C[C@H]2CCC[C@@H](OCc3cccnc3)[C@@H]2C1 | 5.19 |
| O=C(C1CCOCC1)N1CCO[C@@H]2[C@@H](OCc3ccncc3)CC[C@@H]21 | 8.5 |
| COCC1COCCC12CCN(C(=O)CC1Cc3ccccc3C1)CC2 (stereo unspecified) | 4.03 |
| COCC1CN(C(=O)C2=CCCC2)Cc2cnn(CC3CC3)c21 (stereo unspecified) | 9.61 |
| COCC1CC2(CCN(C(=O)c3ccc(F)c(Cl)c3)CC2)CO1 (stereo unspecified) | -131 |
| Cc1ccc2c(cnn2CCC(=O)NCc2csc(C)n2)c1 | 1.14 |
| COc1cccc(CC(=O)N2CCC(c3ccn4nccc4n3)CC2)c1 | -3.79 |
| Cc1nc(=O)c2ccccc2n1C1=CCN(CC(=O)NC(C)C)CC1 | -7.99 |
| O=C(NCCc1cc2nc(-c3ccncc3)ccn2n1)C1CC1 | 5.82 |
| Cc1cc(-c2nccs2)nc(C2CCN(Cc3ccccn3)CC2)n1 | 7.73 |
| COCC(=O)N1CCC(C)(c2cc(O)[nH]n2)CC1 | -6.92 |

| Compound | cytotoxicity at 10 µM [%] |
| --- | --- |
| CNC(=O)C1(CCCc2cnccn2)CCN1CCc1ccccc1 (stereo unspecified) | -1.23 |
| Cc1cc(C(=O)N(C)C)nc(C2(C)CCCN2c2ccccc2)n1 (stereo unspecified) | 4.89 |
| O=C1NC2(CCN(CC(=O)N3CCOCC3)CC2)Nc2ccc(Br)cc21 | -0.445 |
| CNc1cc(C2CN(C(=O)c3ccccc3)CCO2)nc(C)n1 (stereo unspecified) | 6.1 |
| CNC(=O)c1c[nH]nc1C1CCCN1c1ncccn1 (stereo unspecified) | 10 |
| CC(C)n1c(C2CCCN(Cc3ccnn3C)C2)nc2ccccc21 (stereo unspecified) | -0.0273 |
| O=C(c1cccnc1)N1CCCC(c2cc(C(F)F)n3ncnc3n2)C1 (stereo unspecified) | 0.745 |
| Cc1cc(Br)cnc1N(C)CC1CCOC1 (stereo unspecified) | 4.99 |
| CC(C)C(C)NC(=O)c1cccn1Cc1cccnc1 (stereo unspecified) | -44 |
| Cc1ccc(S(=O)(=O)Nc2ccc(-n3ccnc3C)nc2)cc1N(C)C | -3.78 |
| COc1ccc(Br)cc1Cn1nc(C(N)=O)ccc1=O | 8.09 |
| Cn1cc(C2(C)CN(C(=O)COc3ccccc3F)CCO2)cn1 (stereo unspecified) | 0.814 |
| CSc1c[nH]nc1NS(=O)(=O)c1ccc(C)c(C)c1 | 1.79 |
| CCC(c1ccc(F)cc1F)S(=O)(=O)CCO (stereo unspecified) | -137 |
| CNC(=O)c1ccc(NC(=O)NC(C)CCc2cccn2C)c(C)c1 (stereo unspecified) | 3.75 |
| CC(=O)N1CCCN(C(=O)NCC2(c3cccs3)CCCC2)CC1 | 3.23 |
| CC(C)CC(CO)NS(=O)(=O)Cc1ccon1 (stereo unspecified) | -3.33 |
| Cc1nnc(C2Cc3ccccc3CN2Cc2nc(C3CC3)no2)o1 (stereo unspecified) | -13.1 |
| CCCC(=O)NC1CCCN(C(=O)c2ccc(C)nc2)C1 (stereo unspecified) | 17.5 |
| Cc1cc(N2CCc3c(ncn3C3CC3)C2)nc(N)n1 | -5.44 |
| Cc1nc(C)c(CCNC(=O)NC2CC(=O)N(C(C)(C)C)C2)s1 (stereo unspecified) | -1.08 |
| CC(C)(C)NC(=O)C1CSCN1S(=O)(=O)c1ccccc1S(C)(=O)=O (stereo unspecified) | -4.04 |
| CCSc1ccc(C(=O)N2CCCC2C(=O)N2CCOCC2)cn1 (stereo unspecified) | -6.98 |

| Compound | cytotoxicity at 10 µM [%] |
| --- | --- |
| CN(CCCc1n[nH]c(N)c1C#N)C(=O)NC1CC1 | 5.85 |
| NC(=O)NC(=O)CCN1C(=O)CC(Cc2ccc(F)cc2)C1=O (stereo unspecified) | -0.327 |
| CCCN(CC(F)F)c1cc(COC)nc2ncnn12 | -3.22 |
| Cn1nnnc1SC1CCN(c2ccccc2Cl)C1=O (stereo unspecified) | 5.12 |
| CCNC(=O)CCC(=O)NC1(c2cccc(C(F)(F)F)c2)CCC1 | -39.8 |
| COc1cc(-n2cccc2)c(Cl)cc1C(=O)NS(C)(=O)=O | 0.872 |
| CC(NC(=O)N1CCN(c2ncccn2)CC1)c1ccc(C#N)cc1 (stereo unspecified) | -2.81 |
| CC(C)c1nc(C2CCCN2CCNS(C)(=O)=O)no1 (stereo unspecified) | 3.33 |
| Cc1[nH]c2ccccc2c1CCNC(=O)N1CCC2(C1)OCCO2 | 1.12 |
| Cc1ccc(C(=O)N2C[C@@H]3COC[C@]3(COc3cccnc3)C2)cn1 | -3.91 |
| CCO[C@H]1CO[C@@]2(CCCN(S(=O)(=O)c3ccccc3)C2)C1 | 4.42 |
| CNCc1cn(CC2CCN(CC(C)(C)CN3CCCC3)CC2)nn1 | -1.58 |
| Cc1cc2ccccc2n1CCC(=O)N1CCCCC1CCO (stereo unspecified) | 10.4 |
| CC(C)OC(=O)N1CCCCC1CCn1cccn1 (stereo unspecified) | -1.17 |
| CSCc1noc(CN2CC3(CCCC3)CC2=O)n1 | 4.29 |
| O=c1[nH]c(-c2cccnc2)nc2c1CCN(S(=O)(=O)N1CCCC1)C2 | 0.384 |
| CC(C)(O)c1cn(C2CCN(C(=O)CCc3ccncc3)CC2)nn1 | -5.32 |
| CN1CC[C@H]2CN(C(=O)c3ccc4sc5c(c4c3)CCNC5=O)C[C@H]21 | -0.193 |
| CNCc1n[nH]c(=O)n1CC1CCCCC1 | -46.5 |
| O=C(O)c1cccc(CC2CCN(c3ncc(F)cn3)CC2)c1 | -108 |
| COCCN1CC2(CCCN(Cc3cc(=O)c(OC)co3)C2)CCC1=O (stereo unspecified) | -40 |
| CN1C(=O)c2ccc(C(=O)N(Cc3cnn(C)c3)C3CC3)cc2C1=O | 5.68 |
| O=C(N[C@@H]1CCN(c2nc3ccccc3o2)C[C@H]1O)c1cnccn1 | 3.52 |

| Compound | cytotoxicity at 10 µM [%] |
| --- | --- |
| CCc1cccc(OC2CN(C(=O)[C@@H](N)CCSC)C2)c1 | 0.684 |
| CCC(CC)Cn1ncc(N2CCOCC2)cc1=O | -3.46 |
| Cc1ncsc1CCC(=O)NCc1csc(N(C)C)n1 | 1.31 |
| Nc1cc(N2CCCC(COc3ccc(F)cc3)C2)ncn1 (stereo unspecified) | -0.106 |
| COc1ccc(CC(=O)N2CC[C@H](CO)[C@H](O)C2)c(OC)c1 | -0.392 |
| N#Cc1cccnc1N1CCCC(CO)(CCOc2ccccc2)C1 (stereo unspecified) | 3.04 |
| Cc1noc(CN2CC(=O)N(C)c3ccccc3C2=O)n1 | -5.03 |
| COc1ccc(CN2CCCC(Nc3cccc(F)c3)C2)cc1O (stereo unspecified) | 5.76 |
| CCn1cnnc1C1CCN(C(=O)c2cc(OC)ccc2OC)CC1 | -4.2 |
| CC(C)c1cc(NC(=O)CN2CCCC2Cn2cncn2)on1 (stereo unspecified) | -4.05 |
| CN(Cc1cccc(F)c1)Cc1nc2c(cnn2C)c(=O)[nH]1 | -2.8 |
| CCOc1ccnc(N2CCN(C(=O)c3ccoc3)CC2)n1 | -6.1 |
| O=C(N1CCCC(n2cncn2)C1)C1(c2cccc(F)c2)CC1 (stereo unspecified) | -2.91 |
| COc1c(CNCc2ccccc2Cn2ccnc2)c(C)nn1C | -9.2 |
| O=C(NCC1CC1)Nc1ccc(OCC(F)(F)F)nc1 | -2.4 |
| Cc1cc(C(=O)NCC(c2ccsc2)N(C)C)no1 (stereo unspecified) | -18.3 |
| CN(C)c1cc(CNC(=O)c2cccc(F)c2)ccn1 | -13.5 |
| NC(=O)NC(=O)CN1CCN(c2nccs2)CC1 | -17.9 |
| c1ccc(CN2CCCC(Cn3cncn3)C2)nc1 (stereo unspecified) | -9.93 |
| Cc1ncsc1C(=O)NCCNc1ncccc1C#N | -21.5 |
| Cc1cccc2[nH]cc(CC(=O)N3CCC(Nc4cccnn4)CC3)c12 | -8.45 |
| CCc1ccc(CNC(=O)N2CCN(Cc3cc(C)no3)CC2)s1 | 1.45 |
| CCc1ncc(CN(C)C(=O)Nc2cccnc2N2CCCC2)s1 | -8.43 |

| Compound | cytotoxicity at 10 µM [%] |
| --- | --- |
| Cn1ncc2c(=O)[nH]c(CN3CCCC3Cc3ccccc3)nc21 (stereo unspecified) | -6.56 |
| CC(C)c1ncncc1C(=O)N1CCCN(Cc2cccs2)CC1 | -7.42 |
| O=C(NCc1cc[nH]n1)NCC(c1ccc(F)cc1)N1CCOCC1 (stereo unspecified) | -7.77 |
| Cc1nc(-c2ccc(CO)cc2)cc(C2CCNCC2)n1 | 12.3 |
| O=C(C1CCOCC1)N1C[C@H]2CCC[C@@]2(COc2cccnc2)C1 | -1.18 |
| CN1CC(=O)N(c2cccc(F)c2)CC12CCN(Cc1ccsc1)C2 (stereo unspecified) | 4.93 |
| CC(C)CS(=O)(=O)N1CCC2(CN(c3ccsc3)C(=O)CN2C)C1 (stereo unspecified) | 6.88 |
| Cc1cccc(CN2CCc3nnc(Cn4cccc4)n3CC2)n1 | 1.7 |
| CN(C)C(C)(C)CNCc1cn(C)nc1-c1cccnc1 | 11.8 |
| N#Cc1ccc(C(=O)N2CC[C@H]3[C@@H]2CCC(=O)N3c2cccnc2)cc1 | 1.77 |
| c1ccc(CN2CCc3c(COCC4CC4)cncc3C2)nc1 | 2.41 |
| Cc1ccc2c(c1)CN(C(=O)c1ccccc1F)C(CN(C)C)CO2 (stereo unspecified) | 4.66 |
| Cn1ccnc1CN1CCC2(CC1)Cc1ccccc1CNC2=O | -1.6 |
| CN(C)c1ncc2c(n1)C1(CCN(Cc3ccccc3F)C1)COC2 (stereo unspecified) | 10.6 |
| O=C([C@@H]1CCO[C@@H]2CCN(Cc3cccs3)C[C@H]21)N1CCCCO1 | 5.77 |
| O=C(NC[C@]12COC[C@H]1CN(Cc1nccs1)C2)c1ccccc1 | -11.8 |
| CC(C)c1nn(C)cc1CNCc1ccnc(N(C)C)c1 | -0.431 |
| Cc1ccc2c(n1)N(C)CCN(C(=O)NC(C)C)C2 | -3.38 |
| CCCn1nccc1NC(=O)CN1CCc2cnc(CC)nc2C1 | 2.31 |
